Data as given in ChEMBL document CHEMBL1137442, “Synthesis and anticonvulsant evaluation of 4-(4-alkoxylphenyl)-3-ethyl-4H-1,2,4-triazoles as open-chain analogues of 7-alkoxyl-4,5-dihydro[1,2,4]triazolo[4,3-a]quinolines” (Bioorg Med Chem, 2007).
The source made the active and inactive calls.

Columns and labels:
[1] = Neurotoxicity in ip dosed C57B/6 mouse after 30 mins by rotarod test; format: toxicity, organism-based; conditions: in vivo
Method in brief: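 Mice, groups of 10, given a range of ip doses to define 10–90% minimal neurotoxicity. At 30 min after dosing, each mouse was placed on a 1-in. knurled rod rotating at 6 rpm for 1 min. Neurotoxicity meant failure to keep equilibrium in each of three trials.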

[2] = system: Mus musculus; assay: Anticonvulsant activity against MES-induced seizure in ip dosed C57B/6 mouse by MES test; format: functional; conditions: C57B/6, ip
Method in brief: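 Mice, groups of 10, given a range of intraperitoneal doses until at least three points fell within 10–90% protection. MES was tested 30 min after dosing, with current applied via corneal electrodes for 0.2 s. Protection was defined as abolition of the hind-leg tonic maximal extension.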

[3] = species: Mus musculus; assay: Protective index, ratio of TD50 for C57B/6 mouse by rotarod test to ED50 for C57B/6 mouse by MES test; format: functional
[4] = species: Mus musculus; assay: Anticonvulsant activity against isoniazid-induced seizure in C57B/6 mouse; format: functional
Method in brief: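 Isoniazid was given ip at 250 mg/kg, a dose set by a dose–percent effect curve to convulse 100% of animals. Test compounds were given beforehand. ED50 was the dose protecting 50% of animals from tonic convulsions.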

[5] = species: Mus musculus; assay: Anticonvulsant activity against 3-mercaptopropionic acid-induced seizure in C57B/6 mouse; format: functional
Method in brief: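 3-Mercaptopropionic acid 40 mg/kg in saline was injected sc 1 h after test treatment. Convulsion latency and duration, plus lethality latency and percentage, were recorded over 1 h. ED50 was the dose preventing tonic convulsions in 50% of treated animals.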

[6] = species: Mus musculus; assay: Anticonvulsant activity against pentylenetetrazole-induced seizure in C57B/6 mouse; format: functional
Method in brief: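 Pentylenetetrazole 85 mg/kg sc, a dose giving 100% convulsions, was given 30 min after test treatment. Latency and duration of convulsions, plus latency and percentage of lethality, were recorded over the following 1 h. ED50 was the dose preventing tonic convulsions in 50% of treated animals.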

[7] = system: Mus musculus; assay: Anticonvulsant activity against strychnine-induced seizure in C57B/6 mouse at 300 mg/kg; format: functional, organism-based; set-up: dose 300 mg/kg
Method in brief: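 Strychnine chlorhydrate in saline (1.2 mg/mL, 1 mL/kg) was given sc as a 100%-convulsant dose after compound pretreatment, with the compound tested at 300 mg/kg. Mice were housed individually and observed for 30 min, recording seizure onset time, number of tonic seizures and lethality.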

[8] = species: Mus musculus; assay: Anticonvulsant activity against thiosemicarbazide-induced seizure in C57B/6 mouse; format: functional
Method in brief: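 Thiosemicarbazide 50 mg/kg ip, a fully convulsant dose, was given 1 h after test treatment. Latency and duration of convulsions, plus lethality latency and percentage, were recorded over 2 h 30 min. ED50 was the dose preventing tonic convulsions in 50% of treated animals.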

SMILES	TD50 at 0.5 h [1] [mg/kg]	ED50 [2] [mg/kg]	Ratio TD50/ED50 [3]	ED50 [4] [mg/kg]	ED50 [5] [mg/kg]	ED50 [6] [mg/kg]	Activity [7]	ED50 [8] [mg/kg]
CCc1nncn1-c1ccc(OCc2ccc(Cl)cc2)cc1	137	19.7	10.4	–	–	–	–	–
CCc1nncn1-c1ccc(OCc2ccccc2)cc1	102	20.8	4.9	–	–	–	–	–
Fc1ccc(COc2ccc3c(c2)CCc2nncn2-3)cc1	54.5	11.8	4.6	–	–	–	–	–
CCCOc1ccc(-n2cnnc2CC)cc1	–	> 100	–	–	–	–	–	–
CCc1nncn1-c1ccc(OCc2c(Cl)cccc2Cl)cc1	132	15.8	8.3	–	–	–	–	–
CCc1nncn1-c1ccc(OCc2cccc(F)c2)cc1	91.2	22.8	4	–	–	–	–	–
c1ccc(COc2ccc3c(c2)CCc2nncn2-3)cc1	61.4	17.3	3.5	–	–	–	–	–
CCCCCCCCCCCCOc1ccc(-n2cnnc2CC)cc1	–	> 100	–	–	–	–	–	–
CCc1nncn1-c1ccc(OCc2ccc(F)cc2)cc1	91.3	22.8	4	–	–	–	–	–
CCc1nncn1-c1ccc(OCc2ccccc2Cl)cc1	76.1	13.2	5.8	–	–	–	–	–
Cc1ccc(COc2ccc3c(c2)CCc2nncn2-3)cc1	65.8	20.5	3.2	–	–	–	–	–
CCCCCCCOc1ccc(-n2cnnc2CC)cc1	45.6	8.3	5.5	–	–	–	–	–
CCOc1ccc(-n2cnnc2CC)cc1	–	> 100	–	–	–	–	–	–
CCc1nncn1-c1ccc(OCc2ccc3c(c2)OCO3)cc1	189	20.1	9.4	–	–	–	–	–
CCCCCCOc1ccc2c(c1)CCc1nncn1-2	30.3	13.5	2.2	–	–	–	–	–
CCCCCCCCOc1ccc(-n2cnnc2CC)cc1	82.2	8.8	9.3	38.1	22.8	26.4	inactive	31.7
CCc1nncn1-c1ccc(OCc2ccccc2F)cc1	61.5	21.2	2.9	–	–	–	–	–
CCc1nncn1-c1ccc(OCc2cccc(Cl)c2)cc1	110	27.4	4	–	–	–	–	–
CCCCCCOc1ccc(-n2cnnc2CC)cc1	62.1	13.2	4.7	–	–	–	–	–
CCc1nncn1-c1ccc(OCc2ccc(OC)cc2)cc1	132	15.8	8.3	–	–	–	–	–
CCCCOc1ccc(-n2cnnc2CC)cc1	–	> 100	–	–	–	–	–	–
CCc1nncn1-c1ccc(OCc2ccc(C)cc2)cc1	101	25.5	4	–	–	–	–	–
CCc1nncn1-c1ccc(OCc2c(F)cccc2F)cc1	109	15.8	6.9	–	–	–	–	–
